Assay [1] in a line: Antioxidant activity assessed as trolox equivalent of […]-induced radical scavenging activity at 0.5 to 10 uM measured every 60 sec for 4 hrs by ORAC fluorescence assay relative to trolox. It is filed as functional. In a few lines: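 ORAC-FL in 75 mM phosphate buffer pH 7.4. Sample and fluorescein (300 nM final) preincubated 10 min at 37 °C, then AAPH added (12 mM final). Fluorescence read every 60 s for 4 h (ex 485, em 535 nm). Trolox standard 1–10 µM final; samples 0.5–10 µM. Blank without antioxidant run each assay, curves normalized to it. Fourfold mixtures, at least four independent runs. Expressed as µM Trolox equivalent per µM compound.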

Another assay deals with Acetylcholinesterase (Electrophorus electricus, UniProt O42275). Put plainly: Inhibition of electric eel AChE using […] as substrate preincubated for 15 mins by Ellman's method. In general terms: DTNB colorimetry detects thiols as they appear.
The target of assay [2] is T1, Butyrylcholinesterase (Equus caballus, UniProt Q9N1N9). Put plainly: Inhibition of equine serum BuChE using […] as substrate preincubated for 15 mins by Ellman's method.
In assay [3] the target is T1, Butyrylcholinesterase. Put plainly: Inhibition of equine serum BuChE using butyrylthiocholine chloride as substrate preincubated for 15 mins by Ellman's method.
Assay [4] can be described thus: Inhibition of self-mediated amyloid beta (1 to 42) aggregation at 20 uM after 48 hrs by thioflavin T fluorescence assay. Put shortly:
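HFIP-pretreated Abeta1-42 resolubilized in 50 mM phosphate buffer pH 7.4, then incubated at 37 °C for 48 h (final peptide 50 µM) with or without compound at 20 µM. Samples diluted into 50 mM glycine-NaOH pH 8.0 containing thioflavin T. Fluorescence scanned 300 s (ex 450, em 485 nm). Plateau values averaged after subtracting thioflavin T background.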

Assay [5] in a line: Selectivity ratio of IC50 for equine serum BuChE to IC50 for electric eel AChE. Put shortly: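 Ellman assay in 0.1 M KH₂PO₄/K₂HPO₄ buffer, pH 8.0, with electric eel AChE or equine serum BuChE (2.0 units/ml solutions) and DTNB. Compounds dissolved in DMSO, diluted in buffer, and preincubated with enzyme for 15 min at 37 °C before substrate was added. A412 was read at 1 min intervals at 37 °C. Ratio calculated as IC50(BuChE)/IC50(AChE).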

The target of assay [6] is Acetylcholinesterase (Electrophorus electricus) (UniProt O42275). Put plainly: Mixed type inhibition of electric eel AChE using acetylcholine chloride as substrate by Lineweaver-Burk reciprocal plot analysis. In a few lines: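 Enzyme in 0.1 M potassium phosphate pH 8.0 with DTNB. Compound preincubated with enzyme at 37 °C for 15 min, then acetylcholine substrate added. Absorbance read at 412 nm. Reciprocal plots of 1/V versus 1/[S]. Slopes replotted against inhibitor concentration by weighted analysis. Ki taken as the replot intercept divided by the replot slope.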

Calls of active or inactive are those of the source. The rule behind the calls is not given here.

Sequence of Acetylcholinesterase (O42275 whole entry): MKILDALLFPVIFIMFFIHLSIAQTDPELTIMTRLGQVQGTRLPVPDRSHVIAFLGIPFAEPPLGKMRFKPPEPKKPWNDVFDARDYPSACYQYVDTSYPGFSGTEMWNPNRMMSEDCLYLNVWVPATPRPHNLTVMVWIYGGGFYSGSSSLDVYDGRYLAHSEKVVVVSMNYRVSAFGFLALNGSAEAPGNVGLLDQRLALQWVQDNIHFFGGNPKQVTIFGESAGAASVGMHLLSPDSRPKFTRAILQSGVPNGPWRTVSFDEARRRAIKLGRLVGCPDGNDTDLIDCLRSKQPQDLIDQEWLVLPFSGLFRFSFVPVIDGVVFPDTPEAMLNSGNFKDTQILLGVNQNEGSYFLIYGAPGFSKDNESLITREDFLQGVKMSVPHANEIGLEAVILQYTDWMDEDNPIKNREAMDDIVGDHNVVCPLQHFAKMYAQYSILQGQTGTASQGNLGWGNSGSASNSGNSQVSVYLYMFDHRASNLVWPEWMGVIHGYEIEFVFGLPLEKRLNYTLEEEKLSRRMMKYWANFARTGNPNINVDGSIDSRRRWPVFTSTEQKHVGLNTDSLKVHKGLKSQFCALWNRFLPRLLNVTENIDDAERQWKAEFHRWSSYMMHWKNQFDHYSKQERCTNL
T1 sequence (Q9N1N9 whole entry): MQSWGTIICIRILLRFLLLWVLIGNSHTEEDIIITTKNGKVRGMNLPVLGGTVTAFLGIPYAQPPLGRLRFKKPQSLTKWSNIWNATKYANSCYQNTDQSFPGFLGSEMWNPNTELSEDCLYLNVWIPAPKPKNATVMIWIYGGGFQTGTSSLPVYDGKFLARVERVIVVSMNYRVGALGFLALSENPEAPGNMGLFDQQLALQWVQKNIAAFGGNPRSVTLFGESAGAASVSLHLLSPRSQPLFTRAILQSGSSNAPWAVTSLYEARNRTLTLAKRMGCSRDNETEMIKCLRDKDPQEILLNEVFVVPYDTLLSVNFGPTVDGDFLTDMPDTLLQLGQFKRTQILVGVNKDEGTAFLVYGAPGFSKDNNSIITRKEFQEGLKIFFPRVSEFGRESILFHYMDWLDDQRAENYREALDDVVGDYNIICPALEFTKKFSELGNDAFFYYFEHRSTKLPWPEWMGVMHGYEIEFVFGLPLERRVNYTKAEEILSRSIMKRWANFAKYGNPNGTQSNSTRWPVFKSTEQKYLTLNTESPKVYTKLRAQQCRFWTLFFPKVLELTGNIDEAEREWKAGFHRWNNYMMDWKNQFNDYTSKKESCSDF
Sequence of Acetylcholinesterase (Electrophorus electricus) (O42275 24-633 limits assumed): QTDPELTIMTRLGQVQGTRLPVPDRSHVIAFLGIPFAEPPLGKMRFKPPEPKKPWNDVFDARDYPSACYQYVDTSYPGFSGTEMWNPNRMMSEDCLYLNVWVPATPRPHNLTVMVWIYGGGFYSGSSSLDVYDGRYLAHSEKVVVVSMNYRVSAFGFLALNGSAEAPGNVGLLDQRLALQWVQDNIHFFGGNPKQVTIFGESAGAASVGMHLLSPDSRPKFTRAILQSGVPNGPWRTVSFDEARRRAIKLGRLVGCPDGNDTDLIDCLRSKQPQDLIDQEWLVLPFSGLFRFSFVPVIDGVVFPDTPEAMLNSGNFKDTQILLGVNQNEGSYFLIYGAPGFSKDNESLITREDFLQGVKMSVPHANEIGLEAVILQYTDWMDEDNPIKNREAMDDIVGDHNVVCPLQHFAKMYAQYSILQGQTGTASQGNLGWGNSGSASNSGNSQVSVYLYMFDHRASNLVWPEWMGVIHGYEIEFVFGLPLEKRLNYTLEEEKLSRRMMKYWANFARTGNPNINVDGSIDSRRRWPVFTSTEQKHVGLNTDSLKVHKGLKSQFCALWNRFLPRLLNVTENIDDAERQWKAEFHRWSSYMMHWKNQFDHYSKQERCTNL

A word on the IC50: it is the midpoint of a concentration-inhibition curve. A lower IC50 goes with greater potency in that assay. Broadly, the inhibition is the drop in the measured response relative to a control, in per cent. For the compound `COc1ccc2cc3[n+](cc2c1OCCCOc1cccc(O)c1)CCc1cc2c(cc1-3)OCO2`, the Ratio in assay [1] turned out to be 5.31. For the same compound, the IC50 was 0.628 µM against Acetylcholinesterase, 0.898 µM on Butyrylcholinesterase [2] and 1.13 µM against Butyrylcholinesterase [3]. For the same compound, the inhibition in assay [4] came out at 85.9%. The Ratio IC50 in assay [5] worked out at 1.8.

`COc1ccc2cc3[n+](cc2c1OCCCCOc1ccccc1O)CCc1cc2c(cc1-3)OCO2`: in assay [1], the Ratio came out at 3.54. Moreover, the IC50 against Acetylcholinesterase was 0.123 µM; against Butyrylcholinesterase [2] it was 1.74 µM; on Butyrylcholinesterase [3], 2.09 µM. Further, the inhibition in assay [4] turned out to be 84.5%. Also, the inhibition result in assay [6] was “Active”. The Ratio IC50 in assay [5] amounted to 17.

As to `COc1ccc2cc3[n+](cc2c1OCCCCOc1ccc(O)cc1)CCc1cc2c(cc1-3)OCO2`, the Ratio in assay [1] worked out at 6.45. The IC50 turned out to be 0.304 µM against Acetylcholinesterase, 0.95 µM at Butyrylcholinesterase [2] and 1.04 µM on Butyrylcholinesterase [3]. The inhibition in assay [4] came out at 86.6%. Moreover, the Ratio IC50 in assay [5] turned out to be 3.42.

As to `COc1ccc2[nH]cc(CCNC(C)=O)c2c1`, the Ratio in assay [1] stood at 2.3.

Consider `COc1ccc2cc3[n+](cc2c1OCCCOc1ccccc1O)CCc1cc2c(cc1-3)OCO2`, for which the Ratio in assay [1] turned out to be 3.41. Besides, the IC50 was 0.49 µM against Acetylcholinesterase, 1.3 µM on Butyrylcholinesterase [2] and 1.74 µM against Butyrylcholinesterase [3]. The compound also yielded an inhibition in assay [4] of 83.5%. In addition, the Ratio IC50 in assay [5] amounted to 3.55.

In the case of `COc1ccc2cc3[n+](cc2c1OCCC(=O)NCCc1c[nH]c2ccc(C)cc12)CCc1cc2c(cc1-3)OCO2`, the Ratio in assay [1] was found to be 3.11. Moreover, the IC50 at Acetylcholinesterase was found to be 1.42 µM; against Butyrylcholinesterase [2], 1.79 µM; at Butyrylcholinesterase [3] it was 1.96 µM. The compound further yielded an inhibition in assay [4] of 75.8%. Also, the Ratio IC50 in assay [5] came to 1.39.

In the case of `COc1cc(/C=C/C(=O)OCCCOc2c(OC)ccc3cc4[n+](cc23)CCc2cc3c(cc2-4)OCO3)ccc1O`, the Ratio in assay [1] came to 3.43. The IC50 at Acetylcholinesterase amounted to 3.21 µM; on Butyrylcholinesterase [2], 2.25 µM; on Butyrylcholinesterase [3] it was 2.4 µM. This compound also displayed an inhibition in assay [4] of 75.8%. Besides, the Ratio IC50 in assay [5] was found to be 0.75.

For the compound `COc1ccc2cc3[n+](cc2c1OC)CCc1cc2c(cc1-3)OCO2`, the inhibition in assay [4] is 36.3%.

In the case of `COc1ccc2cc3[n+](cc2c1OCCCCOc1ccccc1)CCc1cc2c(cc1-3)OCO2`, in assay [4], the inhibition is 57.4%.

Turning to `COc1cc(/C=C/C(=O)O)ccc1O` [FERULATE], in assay [1], the Ratio was determined as 3.13. Further, the IC50 on Acetylcholinesterase is greater than 100 µM. Besides, in assay [4], the inhibition stood at 6.1%.

As to `COc1ccc2cc3[n+](cc2c1OCCCCOc1cccc(O)c1)CCc1cc2c(cc1-3)OCO2`, in assay [1], the Ratio came to 5.3. Further, the IC50 against Acetylcholinesterase was 0.547 µM; on Butyrylcholinesterase [2], 1.92 µM; at Butyrylcholinesterase [3], 2.4 µM. In assay [4], this compound yielded an inhibition of 72.8%. The Ratio IC50 in assay [5] is 4.39.

Regarding `COc1ccc2cc3[n+](cc2c1OCCCOc1ccc(O)cc1)CCc1cc2c(cc1-3)OCO2`, the Ratio in assay [1] was 9.54. Besides, the values for the IC50 against Acetylcholinesterase, at Butyrylcholinesterase [2] and against Butyrylcholinesterase [3] were 0.46 µM, 1.66 µM and 2.06 µM, respectively. This compound came in with an inhibition in assay [4] of 92%. Further, the Ratio IC50 in assay [5] was determined as 4.48.

In the case of `COc1ccc2cc3[n+](cc2c1OCCC(=O)NCCc1c[nH]c2ccccc12)CCc1cc2c(cc1-3)OCO2`, in assay [1], the Ratio turned out to be 3.78. The results for the IC50 against Acetylcholinesterase, on Butyrylcholinesterase [2] and on Butyrylcholinesterase [3] were 1.11 µM, 1.46 µM and 1.64 µM, respectively. The compound also displayed an inhibition in assay [4] of 82.8%.

As to `COc1ccc2[nH]cc(CCNC(=O)CCOc3c(OC)ccc4cc5[n+](cc34)CCc3cc4c(cc3-5)OCO4)c2c1`, the Ratio in assay [1] was determined as 3.61. The IC50 against Acetylcholinesterase worked out at 1.44 µM; against Butyrylcholinesterase [2] it was 2.49 µM; against Butyrylcholinesterase [3], 2.72 µM. The compound also displayed an inhibition in assay [4] of 79.5%. Further, in assay [5], the Ratio IC50 was 1.88.
